Measurements: ChEMBL document CHEMBL1146513, “Discorhabdins I and L, cytotoxic alkaloids from the sponge Latrunculia brevis” (J Nat Prod, 2004)
Activity calls are given as the source filed them. The calls are words filed in the database; no cut-off is given here.

Legend:
LoVo [1] = assay: Cytotoxicity against human doxorubicin-resistant LoVo cells by SRB assay; assay type: functional, cell-based
In short: (§1)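 Sulforhodamine B colorimetric staining quantifies cell growth and viability. Compounds were run in vitro against a 14-line tumour panel covering prostate, ovary, breast, melanoma, endothelial, NSCLC, leukaemia, pancreas and colon lines, with values reported as GI50.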

LoVo [2] = assay: Cytotoxicity against human LoVo cells by SRB assay; assay type: functional, cell-based; in short: as §1
DU-145 = assay: Cytotoxicity against human DU145 cells by SRB assay; assay type: functional, cell-based; in short: as §1
LNCaP = assay: Cytotoxicity against human LNCAP cells by SRB assay; assay type: functional, cell-based; in short: as §1
SK-OV-3 = assay: Cytotoxicity against human SKOV3 cells by SRB assay; assay type: functional, cell-based; in short: as §1
IGROV = assay: Cytotoxicity against human IGROV cells by SRB assay; assay type: functional, cell-based; in short: as §1
IGROV-ET = assay: Cytotoxicity against human IGROV-ET cells by SRB assay; assay type: functional, cell-based; in short: as §1
SK-BR-3 = assay: Cytotoxicity against human SKBR3 cells by SRB assay; assay type: functional, cell-based; in short: as §1
SK-MEL-28 = assay: Cytotoxicity against human SK-MEL-28 cells by SRB assay; assay type: functional, cell-based; in short: as §1
[3] = Cytotoxicity against human HMEC1 cells by SRB assay; assay type: cell-based; settings: hmec-1; in short: as §1
A549 = assay: Cytotoxicity against human A549 cells by SRB assay; assay type: functional, cell-based; in short: as §1
K562 = assay: Cytotoxicity against human K562 cells by SRB assay; assay type: functional, cell-based; in short: as §1
PANC-1 = assay: Cytotoxicity against human PANC1 cells by SRB assay; assay type: functional, cell-based; in short: as §1
HT-29 = assay: Cytotoxicity against human HT-29 cells by SRB assay; assay type: functional; in short: as §1

Compound	Activity (LoVo [1])	Activity (LoVo [2])	Activity (DU-145)	Activity (LNCaP)	Activity (SK-OV-3)	Activity (IGROV)	Activity (IGROV-ET)	Activity (SK-BR-3)	Activity (SK-MEL-28)	Activity [3]	Activity (A549)	Activity (K562)	Activity (PANC-1)	GI50 (HT-29) [nM]
O=C([O-])C(F)(F)F.O=C1C2=C3C4=[N+](CCc5c[nH]c1c54)[C@@H]1C(=O)C=C4S[C@@H](C[C@@]43[C@H]1O)N2 [DISCORHABDIN L]	Active	Active	Active	Active	Active	Active	Active	Active	Active	Active	Active	Active	Active	120
O=C1C=C[C@@]23C[C@@H](NC4=C2C2=NCCc5c[nH]c(c52)C4=O)SC3=C1 [1-DEBROMODISCORHABDIN B]	Active	Active	Active	Active	Active	Active	Active	Active	Active	Active	Active	Active	Active	350
